According to ChEMBL document CHEMBL5058577, “EUbOPEN Chemogenomics Library 2 (Multiplex)” (2022):

Tested on: HEK-293T
Assay: Multiplex assay against HEK293T
Format: toxicity, cell-based
Details: human
How it was run: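 Phenotypes for tubulin, mitochondrial mass and membrane permeability are expressed as per cents of healthy-nucleus cells. Cells were stained live at seeding with Hoechst33342, BioTracker Green Microtubule Cytoskeleton Dye, MitoTracker Red and Annexin V Alexa Fluor 680, then imaged after compound addition on a CQ1 microscope at 37°C and 5% CO2. Machine-learning gating in CellPathfinder separated Hoechst high-intensity objects from normal cells, divided normal cells by nuclear state (healthy, pyknosed, fragmented) and divided pyknosed cells into mitotic or apoptotic.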

[1] = 12 h, 1 µM, compound concentration 1 uM, replicate 1
[2] = 12 h, 1 µM, compound concentration 1 uM, replicate 2
[3] = 12 h, 10 µM, compound concentration 10 uM, replicate 1
[4] = 12 h, 10 µM, compound concentration 10 uM, replicate 2
[5] = 24 h, 1 µM, compound concentration 1 uM, replicate 1
[6] = 24 h, 1 µM, compound concentration 1 uM, replicate 2
[7] = 24 h, 10 µM, compound concentration 10 uM, replicate 1
[8] = 24 h, 10 µM, compound concentration 10 uM, replicate 2
[9] = 48 h, 1 µM, compound concentration 1 uM, replicate 1
[10] = 48 h, 1 µM, compound concentration 1 uM, replicate 2
[11] = 48 h, 10 µM, compound concentration 10 uM, replicate 1
[12] = 48 h, 10 µM, compound concentration 10 uM, replicate 2

O=C(O)c1cc2ccccc2c(Cc2c(O)c(C(=O)O)cc3ccccc23)c1O [PAMOIC ACID]
Population Apoptotic (%) [1]: 30% | Population Fragmented Nuclei (%) [1]: 9% | Population Healthy Nuclei (%) [1]: 77% | Population Hoechst High Intensity Objects (%) [1]: 7% | Population Membrane Permeable-Phenotype (%) [1]: 0% | Population Mitochondria Different-Phenotype (%) [1]: 38% | Population Mitotic Cells (%) [1]: 69% | Population Normal (%) [1]: 92% | Population Pyknosed Nuclei (%) [1]: 12% | Population Tubulin-Different-Phenotype (%) [1]: 23% | Total Cell Count [1]: 432 | Population Apoptotic (%) [2]: 58% | Population Fragmented Nuclei (%) [2]: 7% | Population Hoechst High Intensity Objects (%) [2]: 6% | Population Mitochondria Different-Phenotype (%) [2]: 60% | Population Mitotic Cells (%) [2]: 41% | Population Normal (%) [2]: 93% | Population Pyknosed Nuclei (%) [2]: 15% | Population Tubulin-Different-Phenotype (%) [2]: 21% | Total Cell Count [2]: 303 | Population Apoptotic (%) [3]: 34% | Population Fragmented Nuclei (%) [3]: 8% | Population Healthy Nuclei (%) [3]: 79% | Population Hoechst High Intensity Objects (%) [3]: 8% | Population Membrane Permeable-Phenotype (%) [3]: 0% | Population Mitochondria Different-Phenotype (%) [3]: 44% | Population Mitotic Cells (%) [3]: 65% | Population Normal (%) [3]: 91% | Population Pyknosed Nuclei (%) [3]: 12% | Population Tubulin-Different-Phenotype (%) [3]: 34% | Total Cell Count [3]: 446 | Population Apoptotic (%) [4]: 52% | Population Fragmented Nuclei (%) [4]: 4% | Population Healthy Nuclei (%) [4]: 81% | Population Mitochondria Different-Phenotype (%) [4]: 55% | Population Mitotic Cells (%) [4]: 47% | Population Pyknosed Nuclei (%) [4]: 13% | Population Tubulin-Different-Phenotype (%) [4]: 26% | Total Cell Count [4]: 275 | Population Apoptotic (%) [5]: 29% | Population Fragmented Nuclei (%) [5]: 8% | Population Healthy Nuclei (%) [5]: 78% | Population Hoechst High Intensity Objects (%) [5]: 6% | Population Membrane Permeable-Phenotype (%) [5]: 1% | Population Mitochondria Different-Phenotype (%) [5]: 22% | Population Mitotic Cells (%) [5]: 70% | Population Normal (%) [5]: 93% | Population Pyknosed Nuclei (%) [5]: 12% | Population Tubulin-Different-Phenotype (%) [5]: 16% | Total Cell Count [5]: 559 | Population Apoptotic (%) [6]: 40% | Population Fragmented Nuclei (%) [6]: 5% | Population Healthy Nuclei (%) [6]: 86% | Population Membrane Permeable-Phenotype (%) [6]: 0% | Population Mitochondria Different-Phenotype (%) [6]: 39% | Population Mitotic Cells (%) [6]: 59% | Population Pyknosed Nuclei (%) [6]: 7% | Total Cell Count [6]: 378 | Population Apoptotic (%) [7]: 29% | Population Fragmented Nuclei (%) [7]: 9% | Population Healthy Nuclei (%) [7]: 75% | Population Hoechst High Intensity Objects (%) [7]: 5% | Population Membrane Permeable-Phenotype (%) [7]: 0% | Population Mitochondria Different-Phenotype (%) [7]: 27% | Population Mitotic Cells (%) [7]: 70% | Population Normal (%) [7]: 94% | Population Pyknosed Nuclei (%) [7]: 14% | Population Tubulin-Different-Phenotype (%) [7]: 22% | Total Cell Count [7]: 592 | Population Apoptotic (%) [8]: 41% | Population Fragmented Nuclei (%) [8]: 5% | Population Healthy Nuclei (%) [8]: 79% | Population Hoechst High Intensity Objects (%) [8]: 7% | Population Mitochondria Different-Phenotype (%) [8]: 43% | Population Mitotic Cells (%) [8]: 58% | Population Normal (%) [8]: 92% | Population Pyknosed Nuclei (%) [8]: 15% | Population Tubulin-Different-Phenotype (%) [8]: 18% | Total Cell Count [8]: 365 | Population Apoptotic (%) [9]: 18% | Population Fragmented Nuclei (%) [9]: 11% | Population Healthy Nuclei (%) [9]: 81% | Population Hoechst High Intensity Objects (%) [9]: 2% | Population Membrane Permeable-Phenotype (%) [9]: 1% | Population Mitochondria Different-Phenotype (%) [9]: 13% | Population Mitotic Cells (%) [9]: 81% | Population Normal (%) [9]: 97% | Population Pyknosed Nuclei (%) [9]: 7% | Population Tubulin-Different-Phenotype (%) [9]: 10% | Total Cell Count [9]: 998 | Population Apoptotic (%) [10]: 48% | Population Fragmented Nuclei (%) [10]: 8% | Population Healthy Nuclei (%) [10]: 84% | Population Hoechst High Intensity Objects (%) [10]: 7% | Population Membrane Permeable-Phenotype (%) [10]: 0% | Population Mitochondria Different-Phenotype (%) [10]: 27% | Population Mitotic Cells (%) [10]: 51% | Population Normal (%) [10]: 92% | Population Pyknosed Nuclei (%) [10]: 6% | Population Tubulin-Different-Phenotype (%) [10]: 11% | Total Cell Count [10]: 494 | Population Apoptotic (%) [11]: 24% | Population Fragmented Nuclei (%) [11]: 13% | Population Healthy Nuclei (%) [11]: 79% | Population Hoechst High Intensity Objects (%) [11]: 3% | Population Membrane Permeable-Phenotype (%) [11]: 0% | Population Mitochondria Different-Phenotype (%) [11]: 18% | Population Mitotic Cells (%) [11]: 75% | Population Normal (%) [11]: 96% | Population Pyknosed Nuclei (%) [11]: 7% | Population Tubulin-Different-Phenotype (%) [11]: 10% | Total Cell Count [11]: 879 | Population Apoptotic (%) [12]: 36% | Population Fragmented Nuclei (%) [12]: 11% | Population Healthy Nuclei (%) [12]: 82% | Population Hoechst High Intensity Objects (%) [12]: 7% | Population Mitochondria Different-Phenotype (%) [12]: 27% | Population Mitotic Cells (%) [12]: 64% | Population Normal (%) [12]: 92% | Population Pyknosed Nuclei (%) [12]: 5% | Population Tubulin-Different-Phenotype (%) [12]: 12% | Total Cell Count [12]: 517
